Experimental data: ChEMBL document CHEMBL5370545 (Eur J Med Chem, 2023); call rule not given here

Legend:
HT-29 = test: Cytotoxicity against human HT-29 cells expressing heterozygous BRAF V600E mutant assessed as cell growth measured after 7 days of treatment by crystal violet assay; type: functional, cell-based; settings: HT-29, 168 h
Procedure, shortened: (§1)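 Cells seeded in 12-well plates: 8505C at 3 × 10^3, C32 at 10^4, HT29 at 5 × 10^3. Treated 24 h later with a dose series or DMSO vehicle for 7 days. Fixed in 4% PFA and stained with 0.1% crystal violet in 20% methanol. Destained with 10% acetic acid and read at 590 nm. Normalised to vehicle; mean ± SEM of three independent experiments.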

C32 = test: Cytotoxicity against human C32 cells expressing heterozygous BRAF V600E mutant assessed as cell growth measured after 7 days of treatment by crystal violet assay; type: functional, cell-based; settings: C32, 168 h; procedure, shortened: as §1
8505C = test: Cytotoxicity against human 8505C cells expressing homozygous BRAF V600E mutant assessed as cell growth measured after 7 days of treatment by crystal violet assay; type: functional, cell-based; settings: 168 h; procedure, shortened: as §1
[1] = Cytotoxicity against human cells expressing heterozygous BRAF V600E mutant assessed as cell growth measured after 7 days of treatment by crystal violet assay; settings: 168 h
[2] = Chemical stability of compound in cell culture medium at 100 uM at acidic pH measured for 2 to 48 hrs by reverse phase HPLC chromatographic analysis; type: physicochemical; settings: time 2-48 hrs
Procedure, shortened: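 Incubated at 100 µM, 37 °C, in phenol red-free DMEM High Glucose at pH 5, 7.4 or 8 for up to 48 h (2–48 h). Aliquots taken at each time point and analysed by RP-HPLC with a 35 min 0.1% TFA water/acetonitrile gradient. Chromatographic profile and 640/330 nm peak-area ratio followed.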

[3] = Drug uptake in human Hela cells assessed as fluorescent signal at 0.5 uM measured after 48 hrs by fluorescence microscopy; type: ADME, cell-based
Procedure, shortened: (§2)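 A375 and HeLa cells seeded at 3 × 10^4 and treated 24 h later with 0.5 µM compound or DMSO vehicle for 48 h. Washed with PBS, fixed in 4% formaldehyde for 10 min at room temperature, and stained with DAPI and phalloidin. Cy5 signal imaged by inverted fluorescence microscopy.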

[4] = test system: Serine/threonine-protein kinase B-raf (Homo sapiens), P15056 [V600E]; test: Displacement of Vemurafenib from BRAF V600E mutant in human WM278 cells assessed as increase in cyno-fluorescence measured after 90 mins by flow cytometry based displacement assay; type: cell-based
Chain of Serine/threonine-protein kinase B-raf (Homo sapiens), P15056 [V600E] (P15056 whole entry V600E): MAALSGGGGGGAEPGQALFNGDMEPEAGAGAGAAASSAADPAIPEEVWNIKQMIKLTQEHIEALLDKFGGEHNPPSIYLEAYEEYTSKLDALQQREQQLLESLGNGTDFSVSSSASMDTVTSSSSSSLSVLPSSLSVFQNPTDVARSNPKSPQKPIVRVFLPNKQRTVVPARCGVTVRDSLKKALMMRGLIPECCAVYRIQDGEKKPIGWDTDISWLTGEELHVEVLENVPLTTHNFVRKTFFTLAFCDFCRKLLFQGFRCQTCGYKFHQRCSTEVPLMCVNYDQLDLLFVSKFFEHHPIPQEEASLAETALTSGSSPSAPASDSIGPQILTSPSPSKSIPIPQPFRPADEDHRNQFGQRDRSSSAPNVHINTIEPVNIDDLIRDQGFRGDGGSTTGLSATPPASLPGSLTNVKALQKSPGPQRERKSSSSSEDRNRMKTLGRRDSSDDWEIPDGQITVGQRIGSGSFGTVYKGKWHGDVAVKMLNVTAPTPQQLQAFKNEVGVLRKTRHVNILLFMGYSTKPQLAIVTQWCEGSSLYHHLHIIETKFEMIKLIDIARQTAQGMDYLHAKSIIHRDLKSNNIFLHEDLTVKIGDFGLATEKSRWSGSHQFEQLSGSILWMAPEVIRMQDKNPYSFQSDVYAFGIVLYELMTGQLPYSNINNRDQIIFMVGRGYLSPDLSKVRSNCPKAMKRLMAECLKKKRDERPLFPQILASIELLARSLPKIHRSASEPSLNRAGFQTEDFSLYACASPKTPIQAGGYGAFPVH
Procedure, shortened: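 Without washing, the Cy5 probe was added at 0, 0.05, 0.2, 1 and 2 µM for 90 min more. Cells were washed three times with medium (15 min each), imaged live, detached, and cell-associated Cy5 fluorescence was quantified by flow cytometry.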

[5] = Stability of compound in foetal bovine serum at 100 uM measured for 2 to 48 hrs by reverse phase HPLC chromatographic analysis; type: ADME, cell-free, Bos taurus; settings: cattle, time 2-48 hrs
Procedure, shortened: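 Held at 100 µM in foetal bovine serum at 37 °C for up to 48 h (2–48 h). Each aliquot diluted 1:10 in pH 7.4 culture medium before RP-HPLC with a 35 min 0.1% TFA water/acetonitrile gradient. Chromatographic profile monitored.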

[6] = Drug uptake in human A-375 cells harboring BRAF V600E mutant assessed as fluorescent signal at cytoplasm at 0.5 uM measured after 48 hrs by fluorescence microscopy; type: ADME, cell-based; settings: a-375, 48 h; procedure, shortened: as §2
[7] = target: Serine/threonine-protein kinase B-raf (Homo sapiens, UniProt P15056, V600E); test: biochemical
Chain of Serine/threonine-protein kinase B-raf (P15056 2-766 V600E limits assumed): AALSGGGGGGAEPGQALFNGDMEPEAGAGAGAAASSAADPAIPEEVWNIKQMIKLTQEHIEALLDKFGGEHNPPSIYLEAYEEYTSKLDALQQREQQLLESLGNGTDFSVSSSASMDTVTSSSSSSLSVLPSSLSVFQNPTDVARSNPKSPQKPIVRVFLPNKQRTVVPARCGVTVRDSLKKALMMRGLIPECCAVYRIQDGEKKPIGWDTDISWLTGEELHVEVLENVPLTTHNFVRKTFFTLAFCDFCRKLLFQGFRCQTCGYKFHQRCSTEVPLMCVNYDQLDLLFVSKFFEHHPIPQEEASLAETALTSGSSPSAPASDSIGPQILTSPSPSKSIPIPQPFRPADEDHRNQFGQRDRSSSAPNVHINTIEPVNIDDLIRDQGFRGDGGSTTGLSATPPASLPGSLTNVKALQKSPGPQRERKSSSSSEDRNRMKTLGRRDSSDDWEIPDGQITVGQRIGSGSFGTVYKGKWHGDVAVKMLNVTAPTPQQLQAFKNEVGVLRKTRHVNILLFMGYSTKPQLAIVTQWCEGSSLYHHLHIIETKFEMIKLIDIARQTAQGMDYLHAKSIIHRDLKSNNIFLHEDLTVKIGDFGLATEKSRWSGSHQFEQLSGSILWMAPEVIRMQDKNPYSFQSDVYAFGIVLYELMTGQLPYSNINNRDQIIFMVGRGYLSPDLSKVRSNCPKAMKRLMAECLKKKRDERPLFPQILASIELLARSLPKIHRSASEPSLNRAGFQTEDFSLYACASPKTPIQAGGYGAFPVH

CCCS(=O)(=O)Nc1ccc(F)c(C(=O)c2c[nH]c3ncc(-c4ccc(N)cc4)cc23)c1F
IC50 (HT-29): 27 nM
IC50 (C32): 12 nM
IC50 (8505C): 620 nM
IC50 [1]: 15 nM

CCCS(=O)(=O)Nc1ccc(F)c(C(=O)c2c[nH]c3ncc(-c4ccc(NC(=O)COCCOCCNC(=O)CCCCC[N+]5=C(/C=C/C=C/C=C6\N(C)c7ccccc7C6(C)C)C(C)(C)c6ccccc65)cc4)cc23)c1F.O=C([O-])C(F)(F)F
Stability [2]: Unstable
Drug uptake [3]: Not Active
IC50 (HT-29): 340 nM
IC50 (C32): 630 nM
IC50 (8505C): 2500 nM
Activity [4]: Dose-Dependent Effect
IC50 [1]: 570 nM
Stability [5]: Stable
Drug uptake [6]: Active
Kd [7]: 13 nM

CCCS(=O)(=O)Nc1ccc(F)c(C(=O)c2c[nH]c3ncc(-c4ccc(Cl)cc4)cc23)c1F [VEMURAFENIB]
IC50 (HT-29): 49 nM
IC50 (C32): 84 nM
IC50 (8505C): 2940 nM
IC50 [1]: 150 nM
